Compound activity as filed in PubChem BioAssay.
Sampled rows, rich in hits. Any-hit rate of the full collection: about 4.3%.
OX1R antag-1 = antagonists of human orexin 1 receptor (OX1R) | Orexin/Hypocretin receptor type 1 (Homo sapiens), O43613 | OX1R-expressing cells, FRET antagonist read-out | inhibition, % at 6.6 µM | actives 1.8% (n = 330,000); in the data active = inhibition mostly above about 38%, no sharp cut-off; inactive = mostly below about 40%;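 also: 0% = agonist challenge alone and 100% = reference antagonist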
TAAR1 antag = human TAAR1 antagonists, primary screen, Fluo-8 calcium fluorescence, CHO RD-HGA16 cells; Trace amine-associated receptor 1 (Homo sapiens), Q96RJ0; inhibition, % at 3 µM; antagonist; actives 1.5% (n = 360,000);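 active = inhibition above a per-plate cutoff, the mean inhibition of test compounds on that plate plus 3 SD, cut at about 49% in these data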;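 also: 0% = DMSO plus EC80 beta-PEA response and 100% = DMSO alone without agonist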
Target sequence (Q96RJ0 whole entry, looked up): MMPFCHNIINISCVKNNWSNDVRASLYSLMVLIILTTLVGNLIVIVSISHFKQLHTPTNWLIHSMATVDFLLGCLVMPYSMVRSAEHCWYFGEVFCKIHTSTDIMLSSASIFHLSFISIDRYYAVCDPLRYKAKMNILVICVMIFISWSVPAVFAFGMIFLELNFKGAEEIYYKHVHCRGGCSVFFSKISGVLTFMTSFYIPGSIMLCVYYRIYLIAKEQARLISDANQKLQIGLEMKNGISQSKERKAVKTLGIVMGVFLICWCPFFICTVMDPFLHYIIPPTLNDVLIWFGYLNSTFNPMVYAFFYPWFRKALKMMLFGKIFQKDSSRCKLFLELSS
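System: RD-HGA16 CHO cells with stable hTAAR1 and Gα16 | Probe or stimulus: EC80 β-phenethylamine stimulus | Dosing: 3 µM, single point | Times: Dye loading 75 min at 37 °C, then 30 min room temperature | Measured by: Fluo-8 calcium-sensitive fluorescence | Read-out basis: % inhibition of agonist calcium response | Replicates: n of 1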
OX1R antag-2 = OX1R (HCRTR1) antagonists, primary screen, fluorescence, CHO/OX1R cells, Fluo-8 calcium, orexin A | Orexin/Hypocretin receptor type 1 (Homo sapiens), O43613 | Fluo-8 calcium fluorescence | inhibition, % at 5 µM | actives 0.43% (n = 330,000) | AID 434989, 2010;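 active = inhibition above its plate's threshold, mean inhibition of all tested compounds on the plate plus 3 SD, cut at about 37% in these data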;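 also: 0% = orexin A challenge wells and 100% = SB-334867-A antagonist wells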
TAAR1 agonist = human TAAR1 agonists, primary screen, Fluo-8 calcium fluorescence, CHO RD-HGA16 cells | vehicle wells 0%, saturating PEA agonist 100% | activation, % at 3 µM | actives 0.99% (n = 360,000) | AID 624467, 2012;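 active = activation above the mean activation of all test compounds in the run plus 3 SD, cut at about 38% in these data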
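System: CHO-derived RD-HGA16 cells with stable Gα16 and human TAAR1 / Times: 17-24 h plating, Fluo-8 75 min 37 °C, 30 min RT / Technique: calcium-sensitive Fluo-8 signal, excitation 470-495, emission 515-575 nm / Measure: % activation relative to PEA EC100 response / Benchmarks: DMSO and PEA EC100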
CHO parental Ca = ATP-evoked calcium signal inhibitors, parental CHO, primary screen, counter-screen for OX1R antagonist project, cell-based, fluorescence, Fluo-8 calcium dye. parental CHO-K1, ATP-induced calcium, Fluo-8 fluorescence. actives 0.63% (n = 330,000). inhibition, % at 5.6 µM;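 active = inhibition above that plate's mean sample inhibition plus 3 SD, cut at about 26% in these data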;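 also: 0% = ATP-challenged DMSO wells and 100% = DMSO wells without ATP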
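Measured by: calcium-sensitive Fluo-8 fluorescence / Test system: CHO parental line / Controls: ATP-challenged DMSO wells low, unchallenged DMSO wells high / Measure: % inhibition / Compound: single nominal dose of 5.6 µM per compound / Replicates: single well per compound, no replicates / Reagent: ATP as calcium-mobilizing challenge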
GalR3 antag = GalR3 antagonists in HEK293 cells, primary screen, cell-based, fluorescence readout. Galanin receptor type 3 (Homo sapiens), O60755. HEK293 GalR3-CNG cAMP membrane potential fluorescence; galR3 body fused to GalR1 C-terminus. inhibition, % at 3 µM. actives 0.44% (n = 360,000). AID 651719, 2012;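 active = inhibition above the screen-wide average plus 3 SD, cut at about 13% in these data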;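 also: forskolin and galanin both at EC90 stimulate the cells; cAMP rise reported by CNG channel membrane potential dye signal; 0% = forskolin plus galanin with DMSO and 100% = forskolin alone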
* hit, by the source's call; · = no result shown.

SMILES	OX1R antag-1	TAAR1 antag	OX1R antag-2	TAAR1 agonist	CHO parental Ca	GalR3 antag
COc1ccc(NC(=O)c2ccc(COc3ccccc3Br)o2)cc1OC	45	80*	-22	4	-16	-4
COc1ccc([C@H]2/C=C\CN(S(=O)(=O)c3ccc4ccccc4c3)[C@@H](C)C(=O)N2Cc2ccc(F)cc2)cc1	38	7	-6	1	-6	-3
CCN(c1cccc(C)c1)S(=O)(=O)c1ccc2c3c(cccc13)C(=O)N2	39	54*	-20	10	-19	-2
C=CC[C@H](CC(=O)N(CCO)Cc1ccccc1)C(=O)N[C@H](COC(=O)[C@@H](CC=C)Cc1ccc(F)cc1)C(C)(C)C	9	51*	-8	10	-32	-4
COc1cc(C(=O)Nc2ccc(-c3nnc(-c4ccco4)o3)cc2)cc(OC)c1OC	10	52*	-8	11	-11	0
O=C(NCc1ccco1)c1ccc([N+](=O)[O-])o1	71*	-27	-8	1	18	2
COc1c(F)c(F)c(C(=O)Nc2ccc(-c3nc4ccccc4[nH]3)cc2)c(F)c1F	10	35	-8	7	-3	3
O=[N+]([O-])c1ccc(S(=O)(=O)N2CCN(Cc3c[nH]c4ccccc34)CC2)cc1	49*	12	-26	16	-5	-1
CCOc1cccc(Nc2ccc([N+](=O)[O-])cn2)c1	30	31	-25	-3	-4	-9
Cc1cc(Br)ccc1OCC(=O)N(Cc1nc(-c2ccccc2)no1)C(C)C	56*	-10	37	0	-18	-2
O=C(Cn1c(=O)oc2cc(S(=O)(=O)N3CCCCCC3)ccc21)NC1CCCCCCC1	12	11	-5	0	5	-2
CCCCC1CC2=C(C(=O)OC(C)(C)O2)C(c2ccc(F)cc2)O1 (stereo not drawn)	·	-19	·	-1	·	-6
c1ccc(CNc2nc(-c3cccs3)nc3ccccc23)nc1	54*	-9	-1	15	-17	-9
CN(C)C(=O)c1ccc(Nc2nc(-c3cccs3)nc3ccccc23)cc1	40	51*	-23	9	9	-11
Cc1cc(S(=O)(=O)Nc2ccc3cn[nH]c3c2)c(C)cc1Cl	28	-14	7	11	40*	-8
CC(=O)NC1=CC(=C[N+](=O)[O-])C=C1O	·	-21	·	1	·	-8
O=c1c2ccccc2nc2ccccn12	35	-10	-21	1	-12	2
CCOC(=O)C1CCCN(CC(=O)c2ccc(F)cc2)C1 (stereo not drawn)	-4	54*	-16	57*	-2	-8
COc1ccc(C(=O)C=Cc2ccc3c(c2)OCO3)cc1OC	·	-4	·	3	·	-1
CCc1nccn1C(=O)c1cnn2c(C(F)F)cc(-c3ccc(C)cc3)nc12	47	-24	-1	-3	-13	-3
O=C(NCCO)/C(=C\c1ccc([N+](=O)[O-])o1)NC(=O)c1ccccc1	65*	17	-15	3	-14	0
Cc1cccn2c(=O)c3cc(C(=O)NC(C)c4ccccc4)c(=N)n(CCCn4ccnc4)c3nc12 (stereo not drawn)	23	-20	-2	-1	-4	2
C[C@H](CO)N1C[C@H](C)[C@H](CN(C)C(=O)Cc2cccnc2)Oc2ncc(Br)cc2C1=O	·	-32	·	3	·	-2
Cc1cc(C)n(-c2nc(-c3ccccc3)cs2)n1	78	1	26	2	-16	-2
Clc1ccc(Cn2ncc3c(N4CCCC4)ncnc32)cc1	9	10	-5	13	-15	-1
